APJ antagonist – blocks the human apelin receptor APJ; P35414; CHO-K1 APJ beta-arrestin complementation, luminescence; inhibition, % at 20 µM; actives 0.32% (n = 330,000); AID 2521;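 active = inhibition above about 40% at 20 µM, limit read from the data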;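 also: cells challenged with 10 nM apelin-13 agonist together with compound; plate controls were apelin-13 plus DMSO wells for no effect and DMSO wells lacking apelin-13 for full effect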
CXCR6 inh – inhibitors of human CXCR6 receptor; O00574; CHO-K1 PathHunter CXCR6 beta-arrestin, luminescence; inhibition, % at 20 µM; actives 0.36% (n = 360,000); AID 602244; in the data active = inhibition above about 34%, passing the limit was not always enough;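 also: antagonist mode with CXCL16 agonist at 10 nM final; 0% = 10 nM CXCL16 with DMSO and 100% = unstimulated wells without agonist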
APJ ag – APJ receptor agonism; P35414; CHO-K1 APJ PathHunter beta-arrestin, luminescence; 0% DMSO wells, 100% apelin; activation, % at 20 µM; actives 0.11% (n = 330,000);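 active = activation more than six SD over the plate average, tested at 20 µM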;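 also: 0% = DMSO alone and 100% = apelin-13 at 10 nM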
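Incubation: overnight seeding, 90 min compound at 25 °C, 1 h detection; test system: PathHunter CHO-K1 APJ (AGTRL-1) beta-arrestin reporter cells; amount: 1000 cells/well; doses: one dose, 20 µM compound, 1% DMSO; measured by: beta-gal luminescence; measure: agonist-driven arrestin binding to APJ; benchmarks: negative DMSO alone, positive Apelin-13 at 10 nM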
EBI2 block – antagonists of human EBI2 receptor; AID 651636; inhibition, % at 5 µM; EBI2 beta-arrestin recruitment, luminescence, 7a,25-OHC stimulated; actives 0.81% (n = 360,000); P32249; in the data active = inhibition above about 38%;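 also: enzyme fragment complementation signal reports receptor beta-arrestin coupling in cells; 0% = agonist plus DMSO wells and 100% = wells without agonist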
Target sequence (P32249 whole entry, looked up, the tested form may be a part): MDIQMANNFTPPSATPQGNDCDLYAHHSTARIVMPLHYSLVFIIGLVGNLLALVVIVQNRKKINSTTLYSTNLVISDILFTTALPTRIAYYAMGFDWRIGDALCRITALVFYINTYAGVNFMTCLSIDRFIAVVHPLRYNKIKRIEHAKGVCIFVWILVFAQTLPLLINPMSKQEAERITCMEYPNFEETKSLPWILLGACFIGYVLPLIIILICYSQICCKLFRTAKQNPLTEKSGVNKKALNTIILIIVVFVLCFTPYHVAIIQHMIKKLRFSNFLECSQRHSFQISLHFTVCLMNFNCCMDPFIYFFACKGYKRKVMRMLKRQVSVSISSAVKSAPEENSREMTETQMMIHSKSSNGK
GAA850 FXN act – activators of GAA850 frataxin (FXN) promoter. HEK293 lucGAA850 FXN promoter luciferase reporter, 24 h; percent of 10 µM SAHA response. activation, % at 6 µM. actives 0.56% (n = 360,000);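 active = activation above the average of all compounds screened plus 3 SD, cutoff fixed separately per campaign, cut at about 7.5% in these data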;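 also: 0% = DMSO wells and 100% = 10 µM SAHA wells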
CCR6 antag – CCR6 (human) receptor antagonism. actives 0.49% (n = 340,000). P51684. CHO-K1 CCR6 PathHunter beta-arrestin, luminescence, CCL20-stimulated. inhibition, % at 20 µM;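 active = compounds whose inhibition of the agonist-driven luminescence signal at 20 µM reaches about 50%, limit read from the data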;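 also: cells stimulated with CCL20 at 14 nM final; plate controls were DMSO with CCL20 for no effect and DMSO without agonist for full effect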
An asterisk follows results filed as active. Compounds with a hit are over-represented: about 2% of the library has one in this group of screens.

`Cc1ccc(-c2nn3c(-c4ccccc4)nnc3o2)cc1` gave CXCR6 inh 1, EBI2 block -5 and GAA850 FXN act 4.
For CNC(C)C#Cc1ccc2oc3cccc(OC)c3c(=O)c2c1 (centres undefined) the results were APJ antagonist -51, CXCR6 inh -4, APJ ag 6, EBI2 block 0, GAA850 FXN act 7.8* and CCR6 antag 7.
For COc1ccccc1NS(=O)(=O)c1ccc2ccccc2c1 the results were APJ antagonist 2, CXCR6 inh -5, APJ ag -2, EBI2 block -3, GAA850 FXN act 4 and CCR6 antag 12.
Screening C/C(=N\NC(=O)C(c1ccccc1)c1ccccc1)c1ccc(O)cc1 returned APJ antagonist -20, CXCR6 inh 3, APJ ag -2, EBI2 block -10, GAA850 FXN act 2 and CCR6 antag 25.
`CCN1C/C(=C\c2cccc([N+](=O)[O-])c2)C(=O)/C(=C/c2cccc([N+](=O)[O-])c2)C1` gave CXCR6 inh 31, EBI2 block 40, GAA850 FXN act -1 and CCR6 antag 73*.
Screening Cc1cc(C)c2nc(SCC(=O)N3CC(=O)Nc4ccccc43)c(C#N)cc2c1 returned APJ antagonist -27, CXCR6 inh 8, APJ ag -1, EBI2 block 49*, GAA850 FXN act 2 and CCR6 antag -2.
Screening CCOc1cc(/C=N/NC(=O)CN2CCOCC2)ccc1OCc1ccccc1 returned APJ antagonist -3, CXCR6 inh -1, APJ ag 3, EBI2 block 2, GAA850 FXN act 1 and CCR6 antag 11.
For COc1cc(/C=C2/C(=O)N(c3ccc([N+](=O)[O-])cc3)N=C2N2CCOCC2)ccc1O the results were APJ antagonist 32, CXCR6 inh 37, APJ ag -3, EBI2 block 6, GAA850 FXN act -1 and CCR6 antag 55*.
Screening COc1ccc(Cl)cc1NC(=O)C(C)OC(=O)C1=NNC(=O)CC1 (centres undefined) returned APJ antagonist -5, CXCR6 inh 2, APJ ag -1, EBI2 block -3, GAA850 FXN act 2 and CCR6 antag 11.
For COc1ccc(-c2ccc3c(c2)C2CC3CCN2S(=O)(=O)c2ccccc2C)cc1 (centres undefined) the results were CXCR6 inh 4, EBI2 block 16, GAA850 FXN act 1 and CCR6 antag 12.
O=C(O)c1ccc(Nc2nc(-c3cc4ccccc4oc3=O)cs2)cc1O was read as APJ antagonist -5, CXCR6 inh -2, APJ ag -2, EBI2 block 3, GAA850 FXN act 3 and CCR6 antag 8.
CCSc1nc(N)c2c(C)c(C)sc2n1 was read as APJ antagonist -3, CXCR6 inh -4, APJ ag 0, EBI2 block -1, GAA850 FXN act 4 and CCR6 antag -7.
`O=Nc1nc2ncccn2c1-c1ccccc1` gave CXCR6 inh -21, EBI2 block 3, GAA850 FXN act 1 and CCR6 antag 7.
For C/C(=N\NC(=O)C1CCCN(S(=O)(=O)c2ccccc2)C1)c1ccccn1 (centres undefined) the results were APJ antagonist 35, CXCR6 inh 40*, APJ ag -7, EBI2 block 2 and GAA850 FXN act -3.
Screening CCOc1cc(C(=O)CSc2nnc(CNc3ccc(Cl)cc3)o2)ccc1NC(=O)CC returned APJ antagonist 4, CXCR6 inh -8, APJ ag 2, EBI2 block 56*, GAA850 FXN act -5 and CCR6 antag 5.
For COC(=O)[C@]1(C)CCC[C@@]2(C)C3CC[C@@]4(C)C[C@]3(CCC21)CC(=O)N4 (some centres undefined) the results were APJ antagonist 9, CXCR6 inh 4, APJ ag 2, EBI2 block -7, GAA850 FXN act -1 and CCR6 antag 0.
`Nc1ncc(-c2ccccc2)c(-c2ccc(OCc3ccccc3)cc2O)n1` gave APJ antagonist -12, CXCR6 inh 2, APJ ag -1, EBI2 block 20, GAA850 FXN act 5 and CCR6 antag 3.
Screening Cc1ccnc2nc(C(=O)OCC(=O)Nc3ccc([N+](=O)[O-])cc3Br)nn12 returned APJ antagonist -12, CXCR6 inh -5, APJ ag -1, EBI2 block -2, GAA850 FXN act 0 and CCR6 antag 0.
Screening Cc1c(NC(=O)/C(C#N)=C/c2c(Oc3ccccc3)nc3ccccn3c2=O)c(=O)n(-c2ccccc2)n1C returned APJ antagonist 7, CXCR6 inh 0, APJ ag -1, EBI2 block 28, GAA850 FXN act 2 and CCR6 antag 2.
Screening O=C(/C=C/c1ccc(S(=O)(=O)NCc2ccco2)cc1)NCc1cccc(Cl)c1 returned APJ antagonist 3, CXCR6 inh 9, APJ ag 0, EBI2 block 7, GAA850 FXN act 3 and CCR6 antag 16.
CCOc1ccc2nc(NC(=O)c3ccccn3)sc2c1 was read as APJ antagonist 79*, CXCR6 inh 58*, APJ ag -9, EBI2 block 60*, GAA850 FXN act -3 and CCR6 antag 79*.
Screening S=C(NCCCN1CCOCC1)Nc1ccc(Cl)cc1 returned APJ antagonist -24, CXCR6 inh 74*, APJ ag -2, EBI2 block -2, GAA850 FXN act 3 and CCR6 antag 7.
`CCN1C(=O)[C@H]2[C@@H](c3ccc(C(F)(F)F)cc3)N[C@]3(CCCN(Cc4ccc(C)cc4)C3=O)[C@H]2C1=O` gave CXCR6 inh 3, EBI2 block 1 and GAA850 FXN act -2.
For Cc1ccc(NC(=O)CCC(=O)NNC(=S)Nc2ccc(F)cc2)c(C)c1 the results were APJ antagonist 12, CXCR6 inh 2, APJ ag 0, EBI2 block -1, GAA850 FXN act -1 and CCR6 antag 3.
O=C(CCCN1C(=O)/C(=C/c2ccccc2Cl)SC1=S)NNC(=O)c1ccc(Cl)cc1 was read as APJ antagonist -1, CXCR6 inh 8, APJ ag -3, EBI2 block 60*, GAA850 FXN act -7 and CCR6 antag 17.
For CSC(=S)N/N=C(\C)c1ccccc1 the results were APJ antagonist 47*, CXCR6 inh 37, APJ ag -8, EBI2 block -1, GAA850 FXN act 3 and CCR6 antag 57*.

Screens from PubChem BioAssay.
